Data from ChEMBL document CHEMBL6092204, “Synthesis of pyridyl pyrimidine hedgehog signaling pathway inhibitors and their antitumor activity in human pancreatic cancer” (Eur J Med Chem, 2024).
The source made the active and inactive calls. No cut-off for these calls is given here.

Legend:
[1] = Inhibition of Hh signaling pathway in mouse NIH3T3 cells incubated for 48 hrs by Gli luciferase reporter assay; type: cell-based; settings: NIH3T3, 48 h
Procedure, shortened: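 Reporter cells were seeded in 96-well plates, incubated overnight, then treated for 48 h. Lysate luciferase activity was measured with a dual-luciferase system, and firefly signal was normalised to Renilla.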

PANC-1 [2] = assay: Induction of apoptosis in human PANC-1 cells assessed as viable cells at 10 uM incubated for 48 hrs by Annexin V-FITC/PI staining based flow cytometry (reference value: 93.2 %); type: functional; settings: read-out: Activity
BXPC-3 [3] = assay: Induction of apoptosis in human BXPC-3 cells assessed as viable cells at 10 uM incubated for 48 hrs by Annexin V-FITC/PI staining based flow cytometry (reference value: 91.5 %); type: functional; settings: read-out: Activity
PANC-1 [4] = assay: Induction of apoptosis in human PANC-1 cells assessed as necrotic cells at 10 uM incubated for 48 hrs by Annexin V-FITC/PI staining based flow cytometry (reference value: 2.24 %); type: functional
PANC-1 [5] = assay: Induction of apoptosis in human PANC-1 cells assessed as early apoptotic cells at 10 uM incubated for 48 hrs by Annexin V-FITC/PI staining based flow cytometry (reference value: 1.88 %); type: functional
BXPC-3 [6] = assay: Induction of apoptosis in human BXPC-3 cells assessed as early apoptotic cells at 10 uM incubated for 48 hrs by Annexin V-FITC/PI staining based flow cytometry (reference value: 1.11 %); type: functional
BxPC-3 [7] = assay: Antitumor activity aginst human BxPC-3 cells xenografted in BALB/c nude mouse assessed as tumor growth inhibition at 15 mg/kg, ip qd for 21 days; settings: time 21.0 day
BXPC-3 [8] = assay: Induction of apoptosis in human BXPC-3 cells assessed as necrotic cells at 10 uM incubated for 48 hrs by Annexin V-FITC/PI staining based flow cytometry (reference value: 0.71 %); type: functional
PANC-1 [9] = assay: Induction of apoptosis in human PANC-1 cells assessed as late apoptotic cells at 10 uM incubated for 48 hrs by Annexin V-FITC/PI staining based flow cytometry (reference value: 2.74 %); type: functional
BXPC-3 [10] = assay: Induction of apoptosis in human BXPC-3 cells assessed as late apoptotic cells at 10 uM incubated for 48 hrs by Annexin V-FITC/PI staining based flow cytometry (reference value: 6.72 %); type: functional

SMILES	IC50 [1]	also measured
O=C(Nc1cccnc1)c1ccc(Nc2nccc(-c3cccnc3)n2)cc1	28.1 nM	–
CN1CCN(c2ccc(NC(=O)c3ccc(Nc4nccc(-c5cccnc5)n4)cc3)cc2)CC1	4.5 nM	–
COc1ccc(NC(=O)c2ccc(Nc3nccc(-c4cccnc4)n3)cc2)cc1OC	22.5 nM	–
COc1cc(NC(=O)c2ccc(Nc3nccc(-c4cccnc4)n3)cc2)cc(OC)c1	29.7 nM	–
O=C(Nc1ccc(N2CCOCC2)c(F)c1)c1ccc(Nc2nccc(-c3cccnc3)n2)cc1	33.5 nM	–
O=C(Nc1ccc(N2CCOCC2)cc1)c1ccc(Nc2nccc(-c3cccnc3)n2)cc1	17.3 nM	–
COc1ccccc1NC(=O)c1ccc(Nc2nccc(-c3cccnc3)n2)cc1	9.1 nM	–
Cc1ccc(NC(=O)c2ccc(Nc3nccc(-c4cccnc4)n3)cc2)cc1F	46.4 nM	–
O=C(Nc1ccc(Cl)cc1)c1ccc(Nc2nccc(-c3cccnc3)n2)cc1	24.8 nM	–
CCOc1ccc(NC(=O)c2ccc(Nc3nccc(-c4cccnc4)n3)cc2)cc1	12.2 nM	–
CS(=O)(=O)c1ccc(C(=O)Nc2ccc(Cl)c(-c3ccccn3)c2)c(Cl)c1 [VISMODEGIB]	15.1 nM	viability at 10 µM (PANC-1 [2]): 91.8%; viability at 10 µM (BXPC-3 [3]): 90.6%; Activity (PANC-1 [4]): 2.68%; Activity (PANC-1 [5]): 2.2%; Activity (BXPC-3 [6]): 1.05%; inhibition (BxPC-3 [7]): Active; Activity (BXPC-3 [8]): 0.77%; Activity (PANC-1 [9]): 3.3%; Activity (BXPC-3 [10]): 7.55%
O=C(Nc1ccc(F)cc1)c1ccc(Nc2nccc(-c3cccnc3)n2)cc1	35.3 nM	–
COc1cc(NC(=O)c2ccc(Nc3nccc(-c4cccnc4)n3)cc2)cc(OC)c1OC	18.6 nM	–
O=C(Nc1cccc(F)c1)c1ccc(Nc2nccc(-c3cccnc3)n2)cc1	15.9 nM	–
Cc1ccccc1NC(=O)c1ccc(Nc2nccc(-c3cccnc3)n2)cc1	14.6 nM	–
Cc1cccc(NC(=O)c2ccc(Nc3nccc(-c4cccnc4)n3)cc2)c1	13.8 nM	–
Cc1cc(F)cc(NC(=O)c2ccc(Nc3nccc(-c4cccnc4)n3)cc2)c1	10.3 nM	–
COc1ccc(NC(=O)c2ccc(Nc3nccc(-c4cccnc4)n3)cc2)cc1	14.2 nM	–
O=C(Nc1cccc(C(F)(F)F)c1)c1ccc(Nc2nccc(-c3cccnc3)n2)cc1	25.6 nM	–
CNCc1ccc(C)c(NC(=O)c2ccc(Nc3nc(-c4ccccc4)c4ccccc4n3)cc2)c1 [BMS-833923]	5.5 nM	–
